Experimental data: ChEMBL document CHEMBL1145518, “Potent immune-modulating and anticancer effects of NKT cell stimulatory glycolipids” (2007)
Calls of active or inactive are those of the source. No cut-off for these calls is given here.

Tests used:
[1] = Induction of IL3 secretion in human CD161+ CD3+ NKT cells at 10 ug/ml after 18 hrs relative to basal level; format: functional
Outline: (§1)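 Human Vα24i NKT cell lines were expanded for 10 days on irradiated (3,000 rad) autologous immature DCs with 10 units/ml IL-2. The cells (1 × 10^5) were cocultured with 5 × 10^4 irradiated immature CD14+ DCs plus glycolipid at 10 μg/ml. Supernatants were collected at 18 h and read on a 22-plex Luminex bead panel. Triplicates, mean ± SD.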

[2] = Induction of IL12p40 secretion in human CD161+ CD3+ NKT cells at 10 ug/ml after 18 hrs relative to basal level; format: functional; outline: as §1
[3] = Induction of RANTES secretion in human CD161+ CD3+ NKT cells at 10 ug/ml after 18 hrs relative to basal level; format: functional; outline: as §1
[4] = Induction of GM-CSF secretion in human CD161+ CD3+ NKT cells at 10 ug/ml after 18 hrs relative to basal level; format: functional; outline: as §1
[5] = Induction of IL10 secretion in human CD161+ CD3+ NKT cells at 10 ug/ml after 18 hrs relative to basal level; format: functional; outline: as §1
[6] = Induction of IL8 secretion in human CD161+ CD3+ NKT cells at 10 ug/ml after 18 hrs relative to basal level; format: functional; outline: as §1
[7] = Induction of MIPalpha secretion in human CD161+ CD3+ NKT cells at 10 ug/ml after 18 hrs relative to basal level; format: functional; outline: as §1
[8] = Induction of IL6 secretion in human CD161+ CD3+ NKT cells at 10 ug/ml after 18 hrs relative to basal level; format: functional; outline: as §1
[9] = Induction of IL2 secretion in human CD161+ CD3+ NKT cells at 10 ug/ml after 18 hrs relative to basal level; format: functional; outline: as §1
[10] = Induction of IL15 secretion in human CD161+ CD3+ NKT cells at 10 ug/ml after 18 hrs relative to basal level; format: functional; outline: as §1
[11] = Induction of MCP1 secretion in human CD161+ CD3+ NKT cells at 10 ug/ml after 18 hrs relative to basal level; format: functional; outline: as §1
[12] = Induction of TNFalpha secretion in human CD161+ CD3+ NKT cells at 10 ug/ml after 18 hrs relative to basal level; format: functional; outline: as §1
[13] = Induction of IFN-gamma secretion in human CD161+ CD3+ NKT cells at 10 ug/ml after 18 hrs relative to basal level; format: functional; outline: as §1
[14] = Induction of IL12p70 secretion in human CD161+ CD3+ NKT cells at 10 ug/ml after 18 hrs relative to basal level; format: functional; outline: as §1
[15] = Induction of IL13 secretion in human CD161+ CD3+ NKT cells at 10 ug/ml after 18 hrs relative to basal level; format: functional; outline: as §1
[16] = Induction of IL4 secretion in human CD161+ CD3+ NKT cells at 10 ug/ml after 18 hrs relative to basal level; format: functional; outline: as §1
Mus musculus [17] = assay: Induction of IL12p40 secretion in BALB/c mouse serum at 2 ug, iv after 18 hrs relative to control; format: functional
Outline: (§2)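 BALB/c mice received an i.v. injection of 100 μl of glycolipid diluted to 20 μg/ml in saline from DMSO stock, with 1% DMSO as vehicle. Serum cytokines/chemokines were measured at 2 and 18 h after injection.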

Mus musculus [18] = assay: Induction of IFN-gamma secretion in BALB/c mouse serum at 2 ug, iv after 18 hrs relative to control; format: functional; outline: as §2
Mus musculus [19] = assay: Induction of IL2 secretion in BALB/c mouse serum at 2 ug, iv after 2 hrs relative to control; format: functional; outline: as §2
Mus musculus [20] = assay: Induction of GM-CSF secretion in BALB/c mouse serum at 2 ug, iv after 2 hrs relative to control; format: functional; outline: as §2
Mus musculus [21] = assay: Induction of IL6 secretion in BALB/c mouse serum at 2 ug, iv after 2 hrs relative to control; format: functional; outline: as §2
Mus musculus [22] = assay: Induction of TNFalpha secretion in BALB/c mouse serum at 2 ug, iv after 18 hrs relative to control; format: functional; outline: as §2
Mus musculus [23] = assay: Induction of IL4 secretion in BALB/c mouse serum at 2 ug, iv after 2 hrs relative to control; format: functional; outline: as §2
Mus musculus [24] = assay: Induction of IL10 secretion in BALB/c mouse serum at 2 ug, iv after 18 hrs relative to control; format: functional; outline: as §2
Mus musculus [25] = assay: Induction of IL13 secretion in BALB/c mouse serum at 2 ug, iv after 2 hrs relative to control; format: functional; outline: as §2
Mus musculus [26] = assay: Induction of IL12p70 secretion in BALB/c mouse serum at 2 ug, iv after 18 hrs relative to control; format: functional; outline: as §2
Mus musculus [27] = assay: Induction of IL1-beta secretion in BALB/c mouse serum at 2 ug, iv after 18 hrs relative to control; format: functional; outline: as §2
Mus musculus [28] = assay: Induction of RANTES secretion in BALB/c mouse serum at 2 ug, iv after 2 hrs relative to control; format: functional; outline: as §2
Mus musculus [29] = assay: Induction of IL3 secretion in BALB/c mouse serum at 2 ug, iv after 2 hrs relative to control; format: functional; outline: as §2
Mus musculus [30] = assay: Induction of MIPbeta secretion in BALB/c mouse serum at 2 ug, iv after 2 hrs relative to control; format: functional; outline: as §2
Mus musculus [31] = assay: Induction of KC secretion in BALB/c mouse serum at 2 ug, iv after 2 hrs relative to control; format: functional; outline: as §2
TC1 = assay: Antitumor activity in TC1 cells xenografted C57BL/6 mouse assessed as suppression of tumor growth at 2 ug, iv; format: functional, cell-based
Outline: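 C57BL/6 mice (n = 5/group) were inoculated i.v. with TC-1 lung cancer cells. They were then treated i.v. with 2 μg glycolipid per mouse, or 100 μl of 1% DMSO, twice weekly for 4 weeks. Kaplan–Meier survival and body weight were followed, with tumor-free mice as an additional control.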

Mus musculus [32] = assay: Induction of MCP1 secretion in BALB/c mouse serum at 2 ug, iv after 2 hrs relative to control; format: functional; outline: as §2
4T1 = assay: Antitumor activity in mouse 4T1 cells xenografted BALB/c mouse assessed as suppression of tumor growth at 2 ug, iv; format: functional, cell-based
Outline: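 BALB/c mice (n = 6) were inoculated s.c. with 4T1 breast cancer cells. From day 3 they were treated i.v. with glycolipid or vehicle twice weekly for 4 weeks. Tumor volume was recorded every 3 days for 1 month, and survival was monitored up to 54 days.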

NKT = assay: Stimulation of cell expansion of human invariant CD161+/ Valpha24+/ CD56+/ CD3+ NKT cells by flow cytometry method; format: functional, cell-based
Outline: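 CD56+ NK/NKT mixtures (2 × 10^6) were isolated from human leukopaks with anti-CD56 microbeads. They were cocultured with 4 × 10^5 autologous immature CD14+ DCs pulsed with glycolipid at 3 μg/ml, or with 0.3% DMSO, on day 2 for 18 h. Suspension cells were then transferred and kept in 100 units/ml IL-2 with fresh medium every 3 days. On day 9, CD161+/Vα24TCR+ cells were gated by flow cytometry and total Vα24i NKT cells counted. Triplicates, mean ± SD.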

Mus musculus [33] = assay: Activation of B cells in BALB/c mouse at 2 ug, iv after 72 hrs by flow cytometry; format: functional, organism-based

| SMILES | Activity [1] | Activity [2] | Activity [3] | Activity [4] | Activity [5] | Activity [6] | Activity [7] | Activity [8] | Activity [9] | Activity [10] | Activity [11] | Activity [12] | Activity [13] | Activity [14] | Activity [15] | Activity [16] | Activity (TC1) | further results |
| --- | --- | --- | --- | --- | --- | --- | --- | --- | --- | --- | --- | --- | --- | --- | --- | --- | --- | --- |
| CCCCCCCCCCCCCC[C@@H](O)[C@@H](O)[C@H](CO[C@H]1O[C@H](CO)[C@H](O)[C@H](O)[C@H]1O)NC(=O)CCCc1ccccc1 | 1.8 | 1.4 | 1.5 | 2.8 | 1.3 | 1.6 | 3.2 | 1.6 | 1.4 | 2.2 | 1 | 3.3 | 2.1 | 1.2 | 1.6 | 1.9 | – | – |
| CCCCCCCCCCCCCCC[C@@H](O)[C@H](CO[C@H]1O[C@H](C(=O)O)[C@H](O)[C@H](O)[C@H]1O)NC(=O)CCCCCCCCCCCCC | 1.7 | 1.9 | 2.4 | 2.9 | 1.7 | 2.3 | 3.5 | 2.3 | 1.3 | 2 | 1.7 | 5.5 | 2.4 | 1.7 | 2 | 2.9 | Active | Activity (Mus musculus [17]): 1.9; Activity (Mus musculus [18]): 3.1; Activity (Mus musculus [19]): 17.2; Activity (Mus musculus [20]): 4.9; Activity (Mus musculus [21]): 1.7; Activity (Mus musculus [22]): 6; Activity (Mus musculus [23]): 26.8; Activity (Mus musculus [24]): 1.1; Activity (Mus musculus [25]): 2.3; Activity (Mus musculus [26]): 1.2; Activity (Mus musculus [27]): 2; Activity (Mus musculus [28]): 0.9; Activity (Mus musculus [29]): 2.8; Activity (Mus musculus [30]): 1.4; Activity (Mus musculus [31]): 7.6; Activity (Mus musculus [32]): 5.6; Activity (4T1): Active |
| CCCCCCCCCCCCCCCCCCCCCCCCCC(=O)N[C@@H](CS[C@H]1O[C@H](CO)[C@H](O)[C@H](O)[C@H]1O)[C@H](O)[C@H](O)CCCCCCCCCCCCCC | 1.1 | 1.7 | 1.5 | 1.6 | 0.6 | 1.9 | 1.5 | 1.5 | 1.2 | 1.8 | 1.4 | 2.5 | 1.3 | 1 | 1.6 | 2.1 | – | – |
| CCCCCCCCCCCCCC[C@@H](O)[C@@H](O)[C@H](CO[C@H]1O[C@H](CO)[C@H](O)[C@H](O)[C@H]1O)NC(=O)CCCCCc1ccccc1 | 4.1 | 2.4 | 1.8 | 5.6 | 2.4 | 2.2 | 3 | 2.7 | 5.9 | 2.6 | 1.3 | 8.7 | 4.6 | 3.3 | 2.6 | 3 | Active | Activity (NKT): Active; Activity (Mus musculus [33]): Active |
